In assay [1] the test system is SW1573. The experiment in a line: Cell cycle arrest in human SW1573 cells by decrease in accumulation at S phase at 2 uM after 24 hrs by flow cytometry. The class given is functional, cell-based. In outline: (§1)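 Cells seeded at 2.5–5 × 10^5 per well in six-well plates. After 24 h, compound added at three concentrations for a further 24 h; controls without drug. Cells trypsinized, fixed in ice-cold 70% ethanol overnight at −20 °C, treated with RNase (37 °C, 30 min, dark) and stained with propidium iodide. DNA content measured by flow cytometry, 25,000 cells/sample.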

The test system of assay [2] is T47D. The experiment in a line: Antiproliferative activity against human T47D cells after 48 hrs by SRB assay. The class given is functional. The method in brief:
(§2)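 RPMI 1640 with 5% heat-inactivated FCS and 2 mM L-glutamine at 37 °C, 5% CO2. Seeded at 15,000 (WiDr, T-47D, HeLa) or 10,000 (A2780, SW1573, HBL-100) cells/well. Drug added day 1 in triplicate dilutions; vehicle DMSO 0.25% v/v final. 48 h, then TCA fixation and SRB staining read at OD 492 nm, background-corrected. GI50 from NCI percentage-growth formulas using T0 and T; mean of two to six experiments with SD.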
Background: Sulforhodamine B stains cellular protein and so reports cell mass.

Assay [3] has as its system SW1573. The experiment in a line: Cell cycle arrest in human SW1573 cells by increase in accumulation at G2/M phase at 2 uM after 24 hrs by flow cytometry. The class given is functional, cell-based. The method in brief:
as §1
In general terms: Flow cytometry measures light scatter and fluorescence of single cells or particles in a stream.

Assay [4] has as its system HeLa. The experiment in a line: Cell cycle arrest in human HeLa cells by accumulation at subG1 phase after 24 hrs by flow cytometry. The class given is functional, cell-based. In outline:
as §1

The test system of assay [5] is T47D. The assay can be described thus: Cell cycle arrest in human T47D cells by decrease in accumulation at S phase at 2 uM after 24 hrs by flow cytometry. The class given is functional, cell-based. In outline:
as §1

Assay [6] has as its system HBL-100. The experiment in a line: Cell cycle arrest in human HBL100 cells by decrease in accumulation at S phase at 2 uM after 24 hrs by flow cytometry. The class given is functional, cell-based. In outline:
as §1

Assay [7] has as its system HBL-100. The experiment in a line: Antiproliferative activity against human HBL100 cells after 48 hrs by SRB assay. The class given is functional. To be noted: HBL-100, 48 h. In outline: as §2
Assay [8] has as its system T47D. The assay can be described thus: Cell cycle arrest in human T47D cells by accumulation at subG1 phase after 24 hrs by flow cytometry. The class given is functional, cell-based. The method in brief: as §1
The subject of assay [9] is SW1573. The assay can be described thus: Cell cycle arrest in human SW1573 cells by decrease in accumulation at G1 phase at 2 uM after 24 hrs by flow cytometry. The class given is functional, cell-based. In outline:
as §1

Assay [10] has as its system SW1573. The assay can be described thus: Cell cycle arrest in human SW1573 cells by accumulation at subG1 phase after 24 hrs by flow cytometry. The class given is functional, cell-based. The method in brief:
as §1

In assay [11] the test system is HeLa. The experiment in a line: Antiproliferative activity against human HeLa cells after 48 hrs by SRB assay. The class given is functional. In outline:
as §2

For assay [12], the system named is HBL-100. The assay can be described thus: Cell cycle arrest in human HBL100 cells by accumulation at subG1 phase after 24 hrs by flow cytometry. The class given is functional, cell-based. In outline:
as §1

The subject of assay [13] is HBL-100. The assay can be described thus: Cell cycle arrest in human HBL100 cells by decrease in accumulation at G1 phase at 2 uM after 24 hrs by flow cytometry. The class given is functional, cell-based. In outline: as §1
Assay [14] deals with A2780. The experiment in a line: Antiproliferative activity against human A2780 cells after 48 hrs by SRB assay. The class given is functional. To be noted: A2780, 48 h. In outline: as §2
In assay [15] the test system is WiDr. The experiment in a line: Antiproliferative activity against human WiDr cells after 48 hrs by SRB assay. The class given is functional. In outline:
as §2

Assay [16] concerns SW1573. The experiment in a line: Antiproliferative activity against human SW1573 cells after 48 hrs by SRB assay. The class given is functional. As to conditions: SW1573, 48 h. The method in brief: as §2
Assay [17] deals with WiDr. The experiment in a line: Cell cycle arrest in human WiDr cells by accumulation at subG1 phase after 24 hrs by flow cytometry. The class given is functional, cell-based. The method in brief:
as §1

The test system of assay [18] is T47D. The experiment in a line: Cell cycle arrest in human T47D cells by increase in accumulation at G2/M phase at 2 uM after 24 hrs by flow cytometry. The class given is functional, cell-based. In outline:
as §1

Assay [19] relates to T47D. The assay can be described thus: Cell cycle arrest in human T47D cells by decrease in accumulation at G1 phase at 2 uM after 24 hrs by flow cytometry. The class given is functional, cell-based. The method in brief: as §1
The test system of assay [20] is HBL-100. The assay can be described thus: Cell cycle arrest in human HBL100 cells by increase in accumulation at G2/M phase at 2 uM after 24 hrs by flow cytometry. The class given is functional, cell-based. The method in brief:
as §1

Each structure is given as a SMILES string. Activity calls are given as the source filed them. The calls are words filed in the database; no cut-off is given here.

Turning to `Nc1nc(N2CCCCCC2)nc2c1[N+]([O-])=C(c1ccccc1)C2=O`, the outcome in assay [1], in [3], in assay [5], in [6], in assay [9] and in [13] was Active. Further, the result in assay [18], in [19] and in assay [20] was Active. Further, the GI50 (in general, the concentration at which growth is held to half of that of the control) in assay [2] stood at 0.35 µM; in assay [7], 1.4 µM; in assay [11] it was 2 µM; in assay [14] it was 1.8 µM; in [15], 1.8 µM; in assay [16] it was 1.3 µM. Moreover, the Activity result in [4], in assay [8], in [10], in assay [12] and in assay [17] was “Dose-dependent effect” throughout.

With `Nc1nc(N2CCCCC2)nc2c1[N+]([O-])=C(c1ccccc1)C2=O`, the GI50 in [2] was found to be 2.7 µM; in assay [7] it was 1.7 µM; in assay [11], 3.5 µM; in assay [14] it was 2.9 µM; in assay [15], 3.7 µM; in assay [16], 3.3 µM.

With `Nc1nc(NCCN2CCOCC2)nc2c1[N+]([O-])=C(c1ccccc1)C2=O`, the GI50 in assay [2] is 17 µM; in [7], 3.4 µM; in [11], 15 µM; in [14], 2.9 µM; in assay [15], 16 µM; in assay [16], 14 µM.

For `Cc1ccc(C2=[N+]([O-])c3c(N)ncnc3C2=O)cc1`, the GI50 in assay [2], in assay [7], in assay [11], in assay [14], in [15] and in assay [16] was > 100 µM throughout.

As to `Nc1nc(NCCc2ccccc2)nc2c1[N+]([O-])=C(c1ccccc1)C2=O`, the GI50 in [2] was 41 µM; in assay [7], 17 µM; in [11], > 100 µM; in assay [14], 37 µM; in assay [15], 71 µM; in assay [16] it was 22 µM.

Take `CSc1nc(NCCN2CCOCC2)c2c(n1)C(=O)C(c1ccccc1)=[N+]2[O-]`: the GI50 was > 100 µM in assay [2]; 24 µM in assay [7]; > 100 µM in [11]; > 100 µM in assay [14]; > 100 µM in assay [15]; > 100 µM in [16].

Regarding `CSc1nc(N)c2c(n1)C(=O)C(c1ccc(C)cc1)=[N+]2[O-]`, the GI50 in assay [2] is > 100 µM; in assay [7] it was 28 µM; in assay [11], > 100 µM; in [14], 93 µM; in [15], > 100 µM; in [16], 31 µM.

For the compound `CCc1ccc(C2=[N+]([O-])c3c(N)ncnc3C2=O)cc1`, the GI50 came out at 82 µM in assay [2]; 54 µM in assay [7]; 75 µM in [11]; 39 µM in [14]; 70 µM in assay [15]; 40 µM in assay [16].

For `CN1CCN(c2nc(N)c3c(n2)C(=O)C(c2ccccc2)=[N+]3[O-])CC1`, the GI50 in [2] is > 100 µM; in [7] it was 18 µM; in assay [11], > 100 µM; in [14], 24 µM; in assay [15] it was 46 µM; in assay [16], 23 µM.

As for `C=CCNc1nc(N)c2c(n1)C(=O)C(c1ccccc1)=[N+]2[O-]`, the GI50 stood at 2.8 µM in assay [2]; 2.7 µM in assay [7]; 7.6 µM in [11]; 1.9 µM in assay [14]; 4.7 µM in [15]; 6.8 µM in [16].

Take `CSc1nc2c(c(N3CCCC3)n1)[N+]([O-])=C(c1ccccc1)C2=O`: the GI50 in assay [2], in assay [7], in assay [11], in [14], in assay [15] and in [16] was > 100 µM throughout.

As for `Nc1ncnc2c1[N+]([O-])=C(c1ccccc1)C2=O`, the GI50 in assay [2] is > 100 µM; in [7] it was 72 µM; in assay [11], > 100 µM; in assay [14], 30 µM; in [15], > 100 µM; in assay [16], 85 µM.

Turning to `Nc1nc(N2CCOCC2)nc2c1[N+]([O-])=C(c1ccccc1)C2=O`, the GI50 in assay [2] was determined as 7.5 µM; in assay [7], 22 µM; in [11], 38 µM; in assay [14], 37 µM; in assay [15] it was 20 µM; in assay [16] it was 27 µM.

`Nc1nc(NCc2ccccc2)nc2c1[N+]([O-])=C(c1ccccc1)C2=O`: the GI50 in [2] amounted to 4 µM; in assay [7], 5.1 µM; in [11], 29 µM; in assay [14], 3.7 µM; in assay [15] it was 24 µM; in assay [16] it was 30 µM.

On to `CSc1nc(NCc2ccccc2)c2c(n1)C(=O)C(c1ccccc1)=[N+]2[O-]`, for which the GI50 in assay [2] was 81 µM; in [7] it was 27 µM; in [11] it was 36 µM; in assay [14], 59 µM; in [15], 79 µM; in assay [16], 26 µM.

For the compound `Nc1nc(NCCN2CCCC2)nc2c1[N+]([O-])=C(c1ccccc1)C2=O`, the GI50 in assay [2] turned out to be 13 µM; in assay [7], 1.8 µM; in assay [11] it was 16 µM; in [14] it was 2.6 µM; in [15] it was 14 µM; in assay [16], 6.2 µM.

Consider `CCc1ccc(C2=[N+]([O-])c3c(N)nc(SC)nc3C2=O)cc1`, for which the GI50 in [2] amounted to 43 µM; in assay [7], 37 µM; in assay [11], 80 µM; in assay [14] it was 54 µM; in assay [15], 53 µM; in assay [16], 37 µM.

On to `CN(C)CCCNc1nc(N)c2c(n1)C(=O)C(c1ccccc1)=[N+]2[O-]`, for which the GI50 is 16 µM in [2]; 2 µM in assay [7]; 20 µM in assay [11]; 2.3 µM in assay [14]; 19 µM in assay [15]; 2.1 µM in assay [16].

With `C[S+]([O-])c1nc(N)c2c(n1)C(=O)C(c1ccccc1)=[N+]2[O-]` (centres undefined), the GI50 is > 100 µM in assay [2]; 32 µM in [7]; > 100 µM in assay [11]; 79 µM in assay [14]; > 100 µM in assay [15]; > 100 µM in [16].

`COC(=O)CNc1nc(N)c2c(n1)C(=O)C(c1ccccc1)=[N+]2[O-]`: the GI50 in [2] was determined as 14 µM; in [7] it was 2.8 µM; in assay [11], 19 µM; in [14] it was 1.9 µM; in [15], 18 µM; in assay [16], 12 µM.
